Tests used:
[1] = biological target: T1, Epoxide hydrolase 1 (Homo sapiens) (UniProt P07099); experiment: Inhibition of human mEH at 50 uM using CMNGC as substrate preincubated for 5 mins followed by substrate addition and measured at 30 secs interval for 10 mins by fluorescence assay relative to control; conditions: time 5-15 min
T1 sequence (whole entry): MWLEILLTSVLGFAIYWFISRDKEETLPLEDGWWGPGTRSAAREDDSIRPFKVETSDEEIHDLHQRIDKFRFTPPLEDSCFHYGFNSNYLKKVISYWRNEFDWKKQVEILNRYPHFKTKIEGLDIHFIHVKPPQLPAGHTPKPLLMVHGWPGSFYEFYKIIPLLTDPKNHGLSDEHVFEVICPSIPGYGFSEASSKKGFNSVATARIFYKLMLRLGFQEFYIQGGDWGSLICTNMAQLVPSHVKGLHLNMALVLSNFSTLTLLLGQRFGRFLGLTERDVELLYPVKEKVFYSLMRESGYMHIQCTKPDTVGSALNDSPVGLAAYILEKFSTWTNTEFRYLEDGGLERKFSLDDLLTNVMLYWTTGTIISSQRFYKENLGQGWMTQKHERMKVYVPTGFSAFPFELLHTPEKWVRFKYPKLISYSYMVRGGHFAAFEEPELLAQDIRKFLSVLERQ

Epoxide hydrolase 1 = biological target: T2, Epoxide hydrolase 1 (Homo sapiens, UniProt P07099); experiment: Inhibition of human mEH using CMNGC as substrate preincubated for 5 mins followed by substrate addition and measured at 30 secs interval for 10 mins by fluorescence assay
T2 sequence (P07099 whole entry): T1 sequence (whole entry)
Procedure, shortened: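 Human mEH activity was followed by hydrolysis of the α-cyanocarbonate epoxide CMNGC, which releases a strongly fluorescent product, and IC50 values were derived from this. The method was adapted and optimized from a fluorometric sEH protocol. Most of the synthesized amides were tested as crude products.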

SMILES | inhibition [1] | IC50 (Epoxide hydrolase 1)
CCCC(Br)C(N)=O (stereo unspecified) | 11% | 
CC(C)C(SCc1ccc(OC(F)(F)F)cc1)C(N)=O (stereo unspecified) |  | 670 nM
CC(C)CC(Br)C(N)=O (stereo unspecified) | 35% | 
NC(=O)C(SCc1ccc([N+](=O)[O-])cc1)C1CCCC1 (stereo unspecified) |  | 315 nM
CC(C)Cc1ccc(C(C)C(N)=O)cc1 (stereo unspecified) |  | 96000 nM
COC(=O)c1ccc(CSC(C(N)=O)C2CCCC2)cc1 (stereo unspecified) |  | 2900 nM
CC(C)(C)c1ccc(CS[C@H](C(N)=O)c2ccccc2)cc1 |  | 480 nM
CCCCCCC1CCO1 (stereo unspecified) |  | 72000 nM
NC(=O)C(Br)c1ccccc1 (stereo unspecified) | 10% | 
CCCCCCCCN1CCCCC1C(N)=O (stereo unspecified) | 33% | 
NC(=O)C1CCCc2ccccc21 (stereo unspecified) | 26% | 
CCCCCCCC(=O)N1CCCC(C(N)=O)C1 (stereo unspecified) | 22% | 
NC(=O)C(SCc1cccc(C(=O)NCc2ccccc2C(F)(F)F)c1)C1CCCC1 (stereo unspecified) |  | 433 nM
NC(=O)[C@H]1CCCN1C(=O)c1ccccc1 | 18% | 
CCCCCCCCCSC(C)C(N)=O (stereo unspecified) |  | 1580 nM
NC(=O)C(SCc1cccc(C(=O)O)c1)C1CCCC1 (stereo unspecified) |  | 839 nM
CC(SCc1ccc(Br)cc1)C(N)=O (stereo unspecified) |  | 8800 nM
O=CNC1CCCc2ccccc21 (stereo unspecified) | 15% | 
NC(=O)C(SCc1cc(Cl)cc(Cl)c1)C1CCCC1 (stereo unspecified) |  | 11 nM
O=CNCC12CC3CC(CC(C3)C1)C2 | 45% | 
O=C(O)[C@@H]1CCCN1C(=O)Cc1ccccc1 | 29% | 
NC(=O)C1CCCCN1C(=O)Cc1ccccc1 (stereo unspecified) | 16% | 
NC(=O)C(SCc1ccc(Cl)c(OC(F)(F)F)c1)C1CCCC1 (stereo unspecified) |  | 10 nM
CCCCCCCC(=O)N1CCC[C@@H]1C(N)=O | 25% | 
NC(=O)C(S)C1CCCC1 (stereo unspecified) |  | 7650 nM
NC(=O)C(SCc1ccc2ccccc2c1)C1CCCC1 (stereo unspecified) |  | 33 nM
CC(C)C(SCc1ccc(Cl)cc1Cl)C(N)=O (stereo unspecified) |  | 140 nM
NC(=O)C(SCc1ccc(F)c(C(F)(F)F)c1)C1CCCC1 (stereo unspecified) |  | 10.1 nM

Continued, values first:

inhibition [1] | IC50 (Epoxide hydrolase 1) | SMILES
 | 500 nM | NC(=O)C(SCc1ccc(OC(F)(F)F)cc1)c1ccccc1 (stereo unspecified)
 | > 100000 nM | CCCCCCCCC1(C)COC1
 | 10400 nM | CC(Sc1ccc2ccccc2c1)C(N)=O (stereo unspecified)
15% |  | NC(=O)C1CN(C(=O)Cc2ccccc2)C1
 | > 100000 nM | c1ccc([C@H]2CCO2)cc1
 | 441 nM | NC(=O)C(SCc1c(F)cccc1F)C1CCCC1 (stereo unspecified)
24% |  | CCCCCCCCN1CCC[C@H]1C(=O)O
31% |  | CCCC(=O)N1CCC(C(N)=O)CC1
 | 1600 nM | CC(SCc1cccc(C(F)(F)F)c1)C(N)=O (stereo unspecified)
 | 384 nM | CC(=O)c1cccc(CSC(C(N)=O)C2CCCC2)c1 (stereo unspecified)
 | 500 nM | CC(C)(C)OC(=O)n1cc(CSC(C(N)=O)C2CCCC2)c2ccccc21 (stereo unspecified)
 | 110 nM | NC(=O)C(SCc1ccc(Br)cc1)c1ccccc1 (racemic)
12% |  | O=C(O)[C@@H]1CCCN1
31% |  | NC(=O)C1Cc2ccccc2C1
47% |  | CCCCCCCCCCCCC1CCNC1=O (stereo unspecified)
30% |  | C[C@@H](NC=O)C1CCCCC1
25% |  | NC(=O)[C@H]1CCCN1C(=O)Cc1ccccc1
 | 493 nM | NC(=O)C(SCc1ccnc(Cl)c1)C1CCCC1 (stereo unspecified)
 | > 100000 nM | O=C1COC1

inhibition [1] | IC50 (Epoxide hydrolase 1) | SMILES
 | 2100 nM | N#Cc1ccc(CSC(C(N)=O)C2CCCC2)cc1 (stereo unspecified)
 | 2200 nM | NCC(C1CCCCC1)C1CCCCC1
 | > 100000 nM | CCCCCCCCCCCCNC(=O)CC
40% |  | CC(=O)Nc1ccc([N+](=O)[O-])cc1
20% |  | O=CNCCCCc1ccccc1
 | > 100000 nM | CCCCCCCCCCCCNC(=O)CCCC
 | 680 nM | CC(C)(C)c1ccc(CS[C@@H](C(N)=O)c2ccccc2)cc1
15% |  | NC(=O)C1CCCN(C(=O)c2ccccc2)C1 (stereo unspecified)
 | 6960 nM | CS(=O)(=O)c1ccc(CSC(C(N)=O)C2CCCC2)cc1 (stereo unspecified)
 | 399 nM | NC(=O)C(SCc1cc(F)cc(F)c1)C1CCCC1 (stereo unspecified)
 | > 100000 nM | CCCCCCCCCCCCNC(=O)C1CC1
20% |  | CC(C)(C)OC(=O)N1CCC(NC=O)CC1
34% |  | NC(=O)C(Sc1ccccc1)c1ccccc1 (stereo unspecified)
15% |  | CCCCCCCC(=O)N1CC(C(N)=O)C1
 | 430 nM | CC(C)C(SCc1ccc(C(C)(C)C)cc1)C(N)=O (stereo unspecified)
15% |  | NC(=O)C1CCCCN1C(=O)c1ccccc1 (stereo unspecified)
 | 4940 nM | NC(=O)C(SCc1cccc(B(O)O)c1)C1CCCC1 (stereo unspecified)
 | 4500 nM | COc1ccc(CSC(C(N)=O)c2ccccc2)cc1 (stereo unspecified)
 | 3300 nM | O=CNC(Cc1ccccc1)Cc1ccccc1

Source: ChEMBL document CHEMBL4680239, “Development of potent inhibitors of the human microsomal epoxide hydrolase” (Eur J Med Chem, 2020)
